Test results reported in publication PMC4475435 (Clinical therapeutics, 2015).
Where two headings read alike, the source gives them in different places. Marks after values point to notes of the source that are not given here.

Key:
[1] = Population-based PK model; format: in vivo, human
Summary of the method: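 Matched case-control: overweight/obese children (≥85th percentile, CDC charts) vs normal-weight controls matched on age (±1 y), SCr (±0.4 mg/dL), nephrotoxic co-medication and ICU stay; 389 serum levels, mostly drawn after third dose, with full dosing history. One-compartment first-order model, FOCE with interaction; age and SCr on CL; weight on Vd, weight^0.75 on CL; MAP Bayesian POSTHOC individual estimates; 1000-replicate bootstrap 95% CIs.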

[2] = weight used: Weight, cited from earlier work
[3] = cited from earlier work
[4] = bootstrap analysis of 1000 replicates
[5] = obese and overweight children compared with those with normal weight
[6] = overweight/obese cases versus normal-weight controls, 87 matched pairs
[7] = 18 overweight children, age 5, 0.5–18 y
[8] = 4 normal-weight adults (Weight <115% IW), 25–30 y, weight used: Weight, SD
[9] = 6 morbidly obese adults (Weight >190% IW), 27–37 y, weight used: Weight, SD
[10] = 6 morbidly obese adults, 27–37 y, weight used: IW, SD
[11] = 24 morbidly obese adults (Weight >190% IW), 41 (7) y, weight used: Weight, SD
[12] = 24 morbidly obese adults, weight used: IW, SD
[13] = 24 normal-weight adults, weight used: IW, SD

For `CN[C@H](CC(C)C)C(=O)N[C@H]1C(=O)N[C@@H](CC(N)=O)C(=O)N[C@H]2C(=O)N[C@H]3C(=O)N[C@H](C(=O)N[C@H](C(=O)O)c4cc(O)cc(O)c4-c4cc3ccc4O)[C@H](O)c3ccc(c(Cl)c3)Oc3cc2cc(c3O[C@@H]2O[C@H](CO)[C@@H](O)[C@H](O)[C@H]2O[C@H]2C[C@](C)(N)[C@H](O)[C@H](C)O2)Oc2ccc(cc2Cl)[C@H]1O` [vancomycin], the “θ1, Median Bootstrap Estimate (95% CI)” value [1, 4] was 0.572 (0.514–0.632), the “θ2, Median Bootstrap Estimate (95% CI)” value [1, 4] was 0.285 (0.268–0.304) and the “θ3, Median Bootstrap Estimate (95% CI)” value [1, 4] was 0.291 (0.165–0.395). For the same molecule, the “θ4, Median Bootstrap Estimate (95% CI)” value [1, 4] was 0.742 (0.194–1.263), the “θ1, population estimate: Vd (L) = θ1 × Weight (kg)” value ([1]; final population PK model, 174 participants, 389 concentrations) was 0.574 and the “decrease of weight-adjusted CL” value [1, 5] was 10.8%. The “decrease of weight-adjusted Vd” value [1, 5] was 2.2%, the “mean CL, based on weight, for cases lower than controls by” value [1, 6] was 0.233 mL/min/kg and the “mean Vd, based on weight, for cases lower than controls by” value [1, 6] was 0.012 L/kg. The “Clearance, Mean (SD) or Median (Range)” value ([2]; 13 underweight children) was 0.18 (0.09) L/kg/h, the “Vd, Mean (SD) or Median (Range)” value ([2]; 13 underweight children) was 0.97 (0.54) L/kg and the “Clearance, Mean (SD) or Median (Range)” value [2, 7] was 0.16 (0.05) L/kg/h. The “Vd, Mean (SD) or Median (Range)” value [2, 7] was 0.81 (0.37) L/kg, the “Clearance, Mean (SD) or Median (Range)” value ([2]; 31 normal-weight children) was 0.2 (0.08) L/kg/h and the “Vd, Mean (SD) or Median (Range)” value ([2]; 31 normal-weight children) was 1 (0.35) L/kg. The “Clearance, Mean (SD) or Median (Range)” value [3, 8] was 0.065 (0.004) L/kg/h, the “Vd, Mean (SD) or Median (Range)” value [3, 8] was 0.39 (0.06) L/kg and the “Clearance, Mean (SD) or Median (Range)” value [3, 9] was 0.066 (0.01) L/kg/h. For the same molecule, the “Vd, Mean (SD) or Median (Range)” value [3, 9] was 0.26 (0.03) L/kg, the “Clearance, Mean (SD) or Median (Range)” value [3, 10] was 0.174 (0.04) L/kg/h and the “Vd, Mean (SD) or Median (Range)” value [3, 10] was 0.68 (0.07) L/kg. For the same molecule, the “Clearance, Mean (SD) or Median (Range)” value [3, 11] was 0.072 (0.012) L/kg/h, the “Vd, Mean (SD) or Median (Range)” value [3, 11] was 0.32 (0.05) L/kg and the “Clearance, Mean (SD) or Median (Range)” value [3, 12] was 0.186 (0.042) L/kg/h. For the same molecule, the “Vd, Mean (SD) or Median (Range)” value [3, 12] was 0.83 (0.08) L/kg, the “Clearance, Mean (SD) or Median (Range)” value [3, 13] was 0.06 (0.024) L/kg/h and the “Vd, Mean (SD) or Median (Range)” value [3, 13] was 0.64 (0.26) L/kg. For the same molecule, the “Vd, Mean (SD) or Median (Range)” value ([3]; 37 underweight adults (Weight <80% IW), weight used: IW, 95% CI 0.55–0.68) was 0.62 (0.55–0.68 ^‡) L/kg, the “Clearance, Mean (SD) or Median (Range)” value ([3]; 107 obese adults (Weight >120% LBM), weight used: Weight, range of means) was 0.0366–0.051 ^† L/kg/h and the “Vd, Mean (SD) or Median (Range)” value ([3]; 108 obese adults (Weight >130% IW), weight used: IW, 95% CI 0.82–0.97) was 0.89 (0.82–0.97 ^‡) L/kg. For the same molecule, the “Vd, Mean (SD) or Median (Range)” value ([3]; 108 obese adults (Weight >130% IW), weight used: Weight, 95% CI 0.52–0.59) was 0.56 (0.52–0.59 ^‡) L/kg.
